Published values from different studies.
Each line is one published result; the experiments were not run side by side.
Observed: chemical stability

With `COc1ccc(S(=O)(=O)NCC2CCN(C(=O)OC(C(F)(F)F)C(F)(F)F)CC2)cc1` the half-life was 2.58 h (HPLC; aqueous buffer; 167 µM, pH 7.4).
For `Cc1cccc(C(=O)Oc2cnnc3ccc([N+](=O)[O-])cc23)c1`, the half-life was 0.698 h (aqueous buffer; pH 7.3).
`CO[C@@H]1[C@H](O)[C@@H](CO)O[C@H]1n1c([N+](=O)[O-])nc2c(=O)[nH]c(N)nc21` has a half-life of 11 h (HPLC; aqueous buffer; 500 µM, pH 2).
`COc1cc(/C=C/C(=O)CC(=O)/C=C/c2ccc(O)c(OC)c2)ccc1O` has a half-life of 0.9 h (HPLC; culture medium; 10 µM).
`O=C(OC(C(F)(F)F)C(F)(F)F)N1CCC(CNS(=O)(=O)c2ccc(Cl)cc2)CC1` gave a half-life of 6.86 h (HPLC; aqueous buffer; 167 µM, pH 7.4).
With `Cc1cccc(C(=O)n2ncc(=O)c3cc([N+](=O)[O-])ccc32)c1` the half-life was 0.55 h (aqueous buffer; pH 7.3).
For `CO[C@@H](C[C@H]1C(C)=CC[C@@H]2[C@]3(C)C[C@H](O[C@@H]4O[C@@H](C)[C@H](OC(=O)c5cccc(O)c5)[C@@H](O[C@@H]5O[C@H](CO)[C@@H](O)[C@H](O)[C@H]5NC(C)=O)[C@H]4O)[C@@H](O)C(C)(C)[C@H]3CC[C@]21C)[C@H](N)C(=O)O.O=C(O)C(F)(F)F`, the half-life was greater than 8 h (simulated intestinal fluid; 1 µM, pH 6.8).
`Cc1cn([C@H]2C=C[C@@H](CO)O2)c(=O)[nH]c1=O` has a half-life of greater than 40 h (HPLC; aqueous buffer; 920 µM, pH 7.3).
`Cc1ccc(S(=O)(=O)NCC2CCN(C(=O)OC(C(F)(F)F)C(F)(F)F)CC2)cc1` gave a half-life of 1.24 h (HPLC; aqueous buffer; 167 µM, pH 7.4).
`COc1ccc(OC)c(/C=C2\CC/C(=C\c3ccc(O)c(OC)c3)C2=O)c1` gave a half-life of 2.6 h (HPLC; culture medium; 10 µM).
For `Nc1nc2c(nc([N+](=O)[O-])n2[C@@H]2O[C@H](CO)[C@@H](O)[C@H]2O)c(=O)[nH]1`, the half-life was 5.35 h (HPLC; aqueous buffer; 500 µM, pH 2).
The half-life of `CCOC(=O)c1nn(C(=O)C2CC2)c2ccccc2c1=O` is reported as 1.44 h (aqueous buffer; pH 7.3).
With `Cn1nnc2c(-c3ccccc3)ncn2c1=O` the half-life was greater than 20 h (HPLC; PBS; pH 7.4).
